Structures are written as SMILES. Calls of active or inactive are those of the source. The calls are words filed in the database; no cut-off is given here.

In general, IC50 refers to the concentration that gives 50% inhibition.

For data set [1], the system named is PC-3. Put plainly: Cytotoxicity against human PC3 cells after at 30 uM after 48 to 72 hrs by XTT assay. Type of data set: functional, cell-based. (Formazan colour is commonly taken as a measure of viable cells.)
Data set [2] concerns PC-3. Put plainly: Antitumor activity against human PC3 cells xenografted in chicken chorioallantoic membrane assessed as decrease in tumor size treated topically QD for 4 days by immunohistochemical analysis. Type of data set: functional, cell-based. The method in brief:
(§1)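 0.7× 10^6 log-phase PC-3 cells in 20 μL medium/matrigel (1:1) grafted onto chicken CAM; from day 1, topical 20 μL compound or solvent once daily for 4 days. Xenografts fixed, paraffin-embedded, immunostained for Ki-67 with hematoxylin counterstain; staining quantified by image analysis; n = 3–6.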

The test system of data set [3] is PC-3. In words: Cytotoxicity against human PC3 cells at 30 uM after 48 hrs by XTT assay. Type of data set: functional, cell-based. The note with it: PC-3, 48 h.
The subject of data set [4] is PC-3. In words: Induction of cell cycle arrest in human PC3 assessed as accumulation of cells at G0/G1-phase at 10 uM after 24 hrs by propidium iodide staining-based FACS analysis (reference value: 58.7 +/- 1.4%). Format: functional. (In general: In flow cytometry, cells or beads pass a laser one at a time.)
Data set [5] relates to PC-3. In words: Cytotoxicity against human PC3 cells at 10 '-5 to 10 uM after 72 hrs by XTT assay. Format: functional, cell-based.
The test system of data set [6] is PC-3. In words: Induction of cell cycle arrest in human PC3 assessed as accumulation of cells at S-phase at 10 uM after 24 hrs by propidium iodide staining-based FACS analysis (reference value: 22.4 +/- 1.3%). Format: functional.
Data set [7] relates to PC-3. Put plainly: Induction of apoptosis in human PC3 cells assessed as DNA fragmentation at 10 uM after 72 hrs by SDS-PAGE analysis. Type of data set: functional, cell-based. The note with it: in the assay text read “agarose gel electrophoresis” for “SDS-PAGE analysis”. In short, it runs like this:
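PC-3 cells cultured with compound or solvent for 72 h; floating cells lysed in buffer of 100 mM Tris-HCl pH 8.0, 2 mM EDTA, 0.8% SDS, RNase A and proteinase K; DNA ladder resolved on 1.5% agarose gel.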

Data set [8] relates to PC-3. In words: Induction of cell cycle arrest in human PC3 assessed as accumulation of cells at G2/M-phase at 10 uM after 48 hrs by propidium iodide staining-based FACS analysis (reference value: 17.3 +/- 1.2%). Format: functional.
For data set [9], the system named is PC-3. In words: Antitumor activity against human PC3 cells xenografted in chicken chorioallantoic membrane assessed as inhibition of tumor angiogenesis treated topically QD for 4 days using desmin staining by immunohistochemical analysis. Format: functional, cell-based. The method in brief:
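PC-3 cells (0.7× 10^6 in 20 μL medium/matrigel 1:1) grafted onto chicken CAM, dosed topically with 20 μL compound or solvent once daily for 4 days from day 1. Paraffin sections immunostained for desmin as angiogenesis marker, hematoxylin counterstain; staining quantified by image analysis; n = 3–6.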

The subject of data set [10] is PC-3. Put plainly: Cytotoxicity against human PC3 cells at 4 uM after 72 hrs by XTT assay. Format: functional, cell-based. The note with it: PC-3, 72 h.
The nature of data set [11]: Cytotoxicity against human RWPE1 cells at 1 to 30 uM after 48 hrs by XTT assay. Type of data set: cell-based. The note with it: rwpe-1, 48 h. The method in brief: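 Normal prostate epithelial RWPE-1 cells (HPV18-immortalized) grown in keratinocyte serum-free medium, 3–5 × 10^3 cells/well, treated 48 h; viability by XTT reduction (final 125 μM XTT, 25 μM phenazine methosulfate, 4 h), A450. Means ± SEM of 3–5 experiments in triplicate.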

For data set [12], the system named is PC-3. In words: Induction of apoptosis in human PC3 cells assessed as increase in phosphatidylserine expression on outer cell membrane leaflet after 48 to 72 hrs by annexin V-FITC and propidium iodine staining-based by flow cytometric analysis. Type of data set: functional. In short, it runs like this:
(§2)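 PC-3 cells exposed 48 and 72 h, adherent cells detached with citric saline, stained with FITC-annexin V and propidium iodide, analysed by flow cytometry for annexin V+ cells. Means ± SEM of three experiments, Newman-Keuls test.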

The subject of data set [13] is PC-3. In words: Antitumor activity against human PC3 cells xenografted in chicken chorioallantoic membrane assessed as inhibition of cell proliferation treated topically QD for 4 days by immunohistochemical analysis. Format: functional, cell-based. The method in brief: as §1
(In general: In xenograft studies the graft and the host belong to different species.)

In data set [14] the test system is PC-3. Put plainly: Induction of apoptosis in human PC3 cells assessed as increase in phosphatidylserine expression on outer cell membrane leaflet at 3 to 30 uM by annexin V-FITC and propidium iodine staining-based by flow cytometric analysis. The note with it: TDE = time-dependent effect. Format: functional. In short, it runs like this: as §2
Data set [15] has as its system PC-3. In words: Induction of cell cycle arrest in human PC3 assessed as accumulation of cells at G2/M-phase at 10 uM after 24 hrs by propidium iodide staining-based FACS analysis (reference value: 18.9 +/- 0.3%). Type of data set: functional.
In data set [16] the test system is PC-3. In words: Induction of cell cycle arrest in human PC3 assessed as accumulation of cells at S-phase at 10 uM after 48 hrs by propidium iodide staining-based FACS analysis (reference value: 23.9 +/- 1.1%). Format: functional.
In data set [17] the test system is PC-3. In words: Induction of cell cycle arrest in human PC3 cells assessed as decrease in cyclin E expression at 3 to 10 uM after 48 hrs by Western blot analysis. Format: functional, cell-based. In short, it runs like this:
(§3)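 PC-3 whole-cell lysates at equal protein separated by SDS-PAGE and immunoblotted for cyclin D1 (24 h treatment) or cyclin E and p21Waf1/Cip1 (48 h treatment); actin as loading control; three independent repeats.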

For data set [18], the system named is PC-3. In words: Cytotoxicity against human PC3 cells assessed as cell death at 3 to 30 uM after 48 hrs by LDH-release assay in presence of 10 uM of pan-caspase inhibitor z-VAD-fmk.
Data set [19] relates to PC-3. In words: Induction of cell cycle arrest in human PC3 cells assessed as decrease in cyclin D1 expression at 3 to 10 uM after 24 hrs by Western blot analysis. Format: functional, cell-based. In short, it runs like this:
as §3

The test system of data set [20] is PC-3. In words: Induction of cell cycle arrest in human PC3 assessed as accumulation of cells at G0/G1-phase at 10 uM after 48 hrs by propidium iodide staining-based FACS analysis (reference value: 58.8 +/- 2.2%). Type of data set: functional.
In data set [21] the test system is PC-3. Put plainly: Antiproliferative activity against human PC3 cells assessed as reduction in colony formation after 21 days using crystal violet staining by anchorage-independent soft agar assay. Format: functional, cell-based. The method in brief: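 PC-3 cells (Ham's F12-K, 10% FCS) seeded at 1000 cells/cm2 in 0.35% agar with 10 μM compound or solvent; colonies grown 21 days, fixed and stained with crystal violet.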

Data set [22] relates to PC-3. In words: Induction of cell cycle arrest in human PC3 cells assessed as change in p21WAF1/Cip1 level at 3 to 10 uM after 48 hrs by Western blot analysis. Type of data set: functional, cell-based. In short, it runs like this: as §3
For data set [23], the system named is PC-3. Put plainly: Induction of apoptosis in human PC3 cells assessed as increase in phosphatidylserine expression on outer cell membrane leaflet at 10 uM by annexin V-FITC and propidium iodine staining-based by flow cytometric analysis. Format: functional. The note with it: TDE = time-dependent effect. In short, it runs like this: as §2
Data set [24] relates to PC-3. In words: Induction of cell cycle arrest in human PC3 assessed as accumulation of cells at G2/M-phase at 10 nM after 48 hrs by propidium iodide staining-based FACS analysis. Format: functional. The method in brief:
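Positive-control treatment of PC-3 cells, then trypsinization, 70% ethanol fixation, propidium iodide DNA staining with 40 μg/mL RNase A, flow cytometric DNA content and modelled phase distribution.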

For data set [25], the system named is PC-3. Put plainly: Cytotoxicity against human PC3 cells after at 10 uM after 72 hrs by XTT assay. Format: functional, cell-based.

Consider `CC(C)=CCC/C(C)=C/CC/C(C)=C/CC[C@@H]1[C@@]2(C)CC[C@H](O)C(C)(C)[C@@H]2CC[C@@]1(C)O`, for which the result in data set [1], in data set [5], in [7], in data set [17] and in data set [19] was Active. For the same molecule, the Activity result is “Dose-dependent effect” in data set [2]; 75.4% in data set [4]; 5.6% in [6]; 17.3% in data set [8]; “Dose-dependent effect” in data set [9]; “Non-toxic” in data set [11]. In addition, the Activity result was “Dose-dependent effect” in data set [12]; “Dose-dependent effect” in [13]; “tde” in data set [14]; 18.9% in [15]; 9.3% in [16]; 74.2% in [20]. The Activity entry in data set [21] is “Dose-dependent effect”. Also, the IC50 in data set [3] came to 30 µM; in data set [10], 4 µM. Also, the outcome in data set [18] and in data set [22] was inactive.
With `CC(=O)O[C@@]12CO[C@@H]1C[C@H](O)[C@@]1(C)C(=O)[C@H](O)C3=C(C)[C@@H](OC(=O)[C@H](O)[C@@H](NC(=O)OC(C)(C)C)c4ccccc4)C[C@@](O)([C@@H](OC(=O)c4ccccc4)[C@H]21)C3(C)C`, in data set [23], the Activity result was “tde”. Also, the outcome in data set [5] and in data set [24] was Active. In data set [25], the result was inactive.
